Reference: ChEMBL document CHEMBL1135896, “Synthesis and notable antimalarial activity of acyclic peroxides, L-(alkyldioxy)-L-(methyldioxy)cyclododecanes” (J Med Chem, 2002)

How the values were obtained:
FM3A [1] = experiment: (§1) In vitro antimalarial activity against Plasmodium falciparum; assay type: functional
FM3A [2] = experiment: Mammalian cell cytotoxicity assessed against mouse mammary tumor FM3A cells; assay type: functional, cell-based
Outline: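 Mouse mammary tumor FM3A cells in culture used as a mammalian cytotoxicity control; EC50 determined by a previously reported protocol. Selectivity is the mean EC50 for FM3A cells divided by the mean EC50 for P. falciparum.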

Plasmodium falciparum = experiment: as §1; assay type: functional, organism-based
Mus musculus [3] = experiment: In vivo 50% effective dose tested against Plasmodium berghei NK65 infected mice (Mus musculus), after oral administration.; assay type: functional
Outline: (§2)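 Mice infected with P. berghei, in groups of five, were given the compounds orally in olive oil at various concentrations. Dosing was once daily on days 0–3. Parasitemia was determined on day 4, and ED values were derived by a previously reported protocol.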

Mus musculus [4] = experiment: In vivo 50% effective dose tested against Plasmodium berghei NK65 infected mice (Mus musculus), after intraperitoneal administration; assay type: functional; conditions: ip
Outline: (§3)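 Mice infected with P. berghei, in groups of five, were given the compounds intraperitoneally in olive oil at various concentrations. Dosing was once daily on days 0–3. Parasitemia was determined on day 4, and ED values were derived by a previously reported protocol.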

Mus musculus [5] = experiment: In vivo 90% effective dose tested against Plasmodium berghei NK65 infected mice (Mus musculus), after intraperitoneal administration; assay type: functional; conditions: ip; outline: as §3
Mus musculus [6] = experiment: In vivo 90% effective dose tested against Plasmodium berghei NK65 infected mice (Mus musculus), after oral administration.; assay type: functional; outline: as §2
Mus musculus [7] = experiment: In vivo […] effective dose tested against Plasmodium berghei NK 65 infected mice (Mus musculus), after intraperitoneal administration; assay type: functional; conditions: ip; outline: as §3

Structure (SMILES) | Selectivity ratio (FM3A [1]) | EC50 (FM3A [2]) [µM] | EC50 (Plasmodium falciparum) [nM] | ED50 (Mus musculus [3]) [mg/kg] | ED50 (Mus musculus [4]) [mg/kg] | ED90 (Mus musculus [5]) [mg/kg] | ED90 (Mus musculus [6]) [mg/kg] | ED50 (Mus musculus [7]) [mg/kg]
CCOC(C)OOC1(OOC)CCCCCCCCCCC1 (stereo unspecified) | 41 | 12 | 290 |  |  |  |  | 
COOC1(OOC(C)(C)OC)CCCCCCCCCCC1 | 30 | 7.3 | 240 |  |  |  |  | 
C=C(C)COOC1(OOC)CCCCCCCCCCC1 | 13 | 17 | 1300 |  |  |  |  | 
COOC1(OOCCCCCCI)CCCCCCCCCCC1 | 116 | 86 | 740 |  |  |  |  | 
C=C(C)COOC1(OOCC(=C)C)CCCCCCCCCCC1 | 25 | 38 | 1500 |  |  |  |  | 
COOC1(OOC)CCCCCCCCCCC1 | 17 | 1.5 | 86 | 30 | 13 | 20 | 60 | 
CCCOOC1(OOCCC)CCCCCCCCCCC1 | 7 | 12 | 1800 |  |  |  |  | 
CCCCC(CCCC)(OC)OOCC | >6 | > 48 | 8600 |  |  |  |  | 
CCCCOOC1(OOCCCC)CCCCCCCCCCC1 | 4 | 8.5 | 2100 |  |  |  |  | 
COOC1(OOCCCCCCO)CCCCCCCCCCC1 | 22 | 1.6 | 72 |  | 30 | 60 |  | 
COOC1(OOCCCCCCOC2CCOCC2)CCCCCCCCCCC1 | 8 | 7.6 | 900 |  |  |  |  | 
C=CCOOC1(OOCC=C)CCCCCCCCCCC1 | 9 | 14 | 1600 |  |  |  |  | 
CCCOOC1(OC)CCCCCCCCCCC1 | >60 | > 37 | 620 |  |  |  |  | 
COOC1(OOCCC(=O)O)CCCCCCCCCCC1 |  | 0.45 | 5000 |  |  |  |  | 
COOC1(OOCCC(=O)OC)CCCCCCCCCCC1 | 6 | 1.4 | 230 |  |  |  |  | 
C=C(C)COOC(CCCC)(CCCC)OOC | 9 | 15 | 1600 |  |  |  |  | 
COOC1(OOCCCc2ccccc2)CCCCCCCCCCC1 | 34 | 34 | 1000 |  |  |  |  | 
C=CCCOOC1(OOC)CCCCCCCCCCC1 | 16 | 6 | 380 |  |  |  |  | 
COOC1(OOCCCCCC(=O)O)CCCCCCCCCCC1 | 52 | 14 | 270 |  |  |  |  | 
CCCCOOC1(OOC)CCCCCCCCCCC1 | 91 | 20 | 220 |  | 35 | 80 |  | 
CCOOC1(OOCC)CCCCCCCCCCC1 | 50 | 10 | 200 |  | 41 |  |  | 64
CCOOC1(OC)CCCCCCCCCCC1 | 113 | 26 | 230 |  | > 100 |  |  | 
COOC1(OC)CCCCCCCCCCC1 | 238 | 19 | 80 |  | 30 | 68 |  | 
C[C@@H]1CC[C@H]2[C@@H](C)C(=O)O[C@@H]3O[C@@]4(C)CC[C@@H]1[C@]32OO4 [ARTEMISININ] | 1000 |  |  | 13 | 5.4 | 32 | 89 | 
